Source: article PMC10870110 (RSC Advances, 2024)

Assays:
[1] = test system: A375 human melanoma cell line; test: Cytotoxicity by SRB assay on A375 cells; format: cell-based; conditions: read-out: IC50 on A375 cells, 72 h treatment, mean ± SD (n = 3)
How it was run: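 A375 cells kept in DMEM with 10% FBS and 100 U mL−1 penicillin/streptomycin at 37 °C, 5% CO2. Seeded, grown 24 h, then exposed 72 h to test compound at 0.01–100 μM. Fixed in 10% TCA (1 h, 4 °C), stained with 0.4% w/v SRB (10 min, dark), washed with 1% acetic acid, dye dissolved in 10 mM Tris pH 10.5, A540 read.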

[2] = test system: normal human skin fibroblast cells (HSF); test: Cytotoxicity by SRB assay on normal HSF cells; format: cell-based; conditions: for IC50: Homo sapiens, Skin fibroblast, read-out: HSF IC50; for Selectivity index (SI): IC50 of normal cells (HSF)/IC50 of tumor cells (A375)
How it was run: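 Normal human skin fibroblasts (HSF) grown in DMEM/10% FBS/penicillin-streptomycin, 37 °C, 5% CO2. Plated 24 h, then 72 h with test compound at 0.01–100 μM. TCA fixation, SRB staining, 10 mM Tris pH 10.5 solubilisation, absorbance at 540 nm. IC50 by Emax curve fit, mean ± SD. Selectivity index = IC50 in HSF / IC50 in A375.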

A375 cells [3] = test: Cell cycle analysis by DNA flow cytometry; format: cell-based, human; conditions: A375, 48 h treatment
VEGFR-2 = VEGFR-2 (Homo sapiens, UniProt P35968); test: VEGFR-2 inhibition assay; format: cell-based
A375 cells [4] = test: Scratch wound healing assay; format: cell-based, human; conditions: 4j at 0.5 μM
How it was run: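 Confluent A375 monolayers (1 × 10^5 cells/well seeding) scored with a pipette tip to give one straight cell-free line, PBS-rinsed, then exposed to test compound. Gap imaged at ×100 at 0, 24, 48 and 72 h; horizontal wound width measured. Closure % = 100 − (Wt/W0 × 100). Triplicates, mean ± SD; ANOVA with Tukey post-hoc, P < 0.05.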

A375 cells [5] = test: Annexin V-FITC/PI apoptosis assay; format: cell-based, human; conditions: A375, IC50 concentration, 48 h
BRAF^V600E = BRAF^V600E (Homo sapiens, UniProt P15056, V600E); test: BRAF^V600E inhibition assay; format: cell-based
Chain of BRAF^V600E (P15056 whole entry V600E): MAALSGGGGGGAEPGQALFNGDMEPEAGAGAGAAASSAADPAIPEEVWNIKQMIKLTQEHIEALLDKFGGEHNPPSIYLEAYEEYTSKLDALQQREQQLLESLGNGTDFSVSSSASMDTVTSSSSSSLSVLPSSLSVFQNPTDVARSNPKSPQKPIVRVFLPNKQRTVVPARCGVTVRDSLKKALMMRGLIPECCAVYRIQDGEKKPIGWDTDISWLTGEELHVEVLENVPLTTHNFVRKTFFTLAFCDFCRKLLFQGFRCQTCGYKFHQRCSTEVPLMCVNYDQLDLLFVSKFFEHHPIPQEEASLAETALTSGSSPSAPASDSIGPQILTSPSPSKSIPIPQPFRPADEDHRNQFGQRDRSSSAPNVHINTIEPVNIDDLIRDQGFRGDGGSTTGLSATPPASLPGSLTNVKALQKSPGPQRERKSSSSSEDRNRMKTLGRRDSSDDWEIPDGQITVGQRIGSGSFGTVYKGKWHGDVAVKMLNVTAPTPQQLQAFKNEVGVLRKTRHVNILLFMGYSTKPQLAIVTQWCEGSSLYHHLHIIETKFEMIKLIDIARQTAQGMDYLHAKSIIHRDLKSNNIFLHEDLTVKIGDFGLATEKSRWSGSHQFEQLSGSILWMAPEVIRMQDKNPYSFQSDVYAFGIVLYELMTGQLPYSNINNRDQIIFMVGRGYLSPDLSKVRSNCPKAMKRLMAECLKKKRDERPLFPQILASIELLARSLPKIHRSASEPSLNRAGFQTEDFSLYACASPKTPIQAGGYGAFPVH

Chain of VEGFR-2 (P35968 20-1356): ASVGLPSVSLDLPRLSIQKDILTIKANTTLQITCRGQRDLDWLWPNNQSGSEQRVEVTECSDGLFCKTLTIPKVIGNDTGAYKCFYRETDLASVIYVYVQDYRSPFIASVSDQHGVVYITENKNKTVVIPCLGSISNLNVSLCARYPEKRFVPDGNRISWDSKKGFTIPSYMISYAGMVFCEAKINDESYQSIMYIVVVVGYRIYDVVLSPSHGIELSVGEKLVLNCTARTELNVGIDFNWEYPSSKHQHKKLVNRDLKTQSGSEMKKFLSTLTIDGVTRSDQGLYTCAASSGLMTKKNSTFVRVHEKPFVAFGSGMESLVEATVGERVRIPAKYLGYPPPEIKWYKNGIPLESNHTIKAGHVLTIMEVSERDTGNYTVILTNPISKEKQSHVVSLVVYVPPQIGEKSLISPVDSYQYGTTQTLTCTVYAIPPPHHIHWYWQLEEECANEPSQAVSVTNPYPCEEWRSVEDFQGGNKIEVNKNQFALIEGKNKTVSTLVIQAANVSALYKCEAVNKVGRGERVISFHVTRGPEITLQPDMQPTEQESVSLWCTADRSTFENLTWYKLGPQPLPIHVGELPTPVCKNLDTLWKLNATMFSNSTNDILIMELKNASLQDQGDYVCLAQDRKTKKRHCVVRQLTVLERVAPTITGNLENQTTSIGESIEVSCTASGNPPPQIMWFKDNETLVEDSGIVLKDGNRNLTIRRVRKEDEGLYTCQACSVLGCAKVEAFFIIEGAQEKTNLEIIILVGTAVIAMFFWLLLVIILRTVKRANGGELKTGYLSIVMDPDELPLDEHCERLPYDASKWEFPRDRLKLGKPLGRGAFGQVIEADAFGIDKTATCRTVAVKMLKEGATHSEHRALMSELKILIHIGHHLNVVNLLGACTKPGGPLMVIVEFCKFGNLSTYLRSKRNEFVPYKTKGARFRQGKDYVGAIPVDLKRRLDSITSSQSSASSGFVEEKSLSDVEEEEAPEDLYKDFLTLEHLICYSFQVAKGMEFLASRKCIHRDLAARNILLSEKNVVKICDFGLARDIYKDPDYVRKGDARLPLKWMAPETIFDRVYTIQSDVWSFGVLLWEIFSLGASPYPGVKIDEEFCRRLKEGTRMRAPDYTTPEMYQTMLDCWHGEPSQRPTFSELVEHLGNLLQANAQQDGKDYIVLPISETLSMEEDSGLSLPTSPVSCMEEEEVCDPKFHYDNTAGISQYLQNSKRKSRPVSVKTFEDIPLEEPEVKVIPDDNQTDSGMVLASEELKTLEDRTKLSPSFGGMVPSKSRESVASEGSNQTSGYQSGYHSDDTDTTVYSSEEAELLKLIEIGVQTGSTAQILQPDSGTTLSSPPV

O=C1C(n2nc(-c3c(O)c4ccccc4oc3=O)cc2-c2ccc(F)cc2)c2ccccc2N1Cc1ccccc1 (stereo not shown) [Compound 4c, 1-Benzyl-3-(5-(4-fluorophenyl)-3-(4-hydroxy-2-oxo-2H-chromen-3-yl)-1H-pyrazol-1-yl) indolin-2-one]
IC50 [1]: 4.6 ± 0.32 µM

O=C1C(n2nc(-c3c(O)c4ccccc4oc3=O)cc2-c2ccc(F)cc2)c2cc(Cl)ccc2N1Cc1ccccc1 (stereo not shown) [Compound 4f, 1-Benzyl-5-chloro-3-(5-(4-fluorophenyl)-3-(4-hydroxy-2-oxo-2H-chromen-3-yl)-1H-pyrazol-1-yl) indolin-2-one]
IC50 [1]: 1.11 ± 0.02 µM
IC50 [2]: 4.18 ± 0.25 µM
Selectivity index (SI) [2]: 3.6

O=C1C(n2nc(-c3c(O)c4ccccc4oc3=O)cc2-c2ccc(F)cc2)c2cc(Br)ccc2N1Cc1ccccc1 (stereo not shown) [Compound 4i, 1-Benzyl-5-bromo-3-(5-(4-fluorophenyl)-3-(4-hydroxy-2-oxo-2H-chromen-3-yl)-1H-pyrazol-1-yl)indolin-2-one]
IC50 [2]: 3.26 ± 0.29 µM
Selectivity index (SI) [2]: 2.5

O=C1Nc2ccc(OC(F)(F)F)cc2C1n1nc(-c2c(O)c3ccccc3oc2=O)cc1-c1ccc(F)cc1 (stereo not shown) [Compound 4j, 3-(5-(4-Fluorophenyl)-3-(4-hydroxy-2-oxo-2H-chromen-3-yl)-1H-pyrazol-1-yl)-5 (trifluoromethoxy) indolin-2-one]
cell percentage in the G2/M phase (A375 cells [3]): 16.00%
cell percentage of the S phase (A375 cells [3]): 9.86%
cell population of the G0/G1-phase (A375 cells [3]): 74.14%
cell population of the pre-G phase (A375 cells [3]): 1.88%
IC50 (VEGFR-2): 0.64 ± 0.08 µM
scratch closure (A375 cells [4]; A375, 24 h): 14.28%
scratch closure (A375 cells [4]; A375, 48 h): 17.57%
scratch closure (A375 cells [4]; A375, 72 h): 35.16%
early apoptosis (Q2-4) (A375 cells [5]): 6.07%
late apoptosis (Q2-2) (A375 cells [5]): 2.3%
necrotic cell death (Q2-1) (A375 cells [5]): 2.52%
total cell death (A375 cells [5]; apoptosis plus necrosis): ~10.22%
fold more active than the reference sorafenib (BRAF^V600E inhibition) (BRAF^V600E): 2 fold
IC50 (BRAF^V600E; BRAF^V600E IC50, A375 cells, 24 h exposure, ELISA): 1.03 µM
IC50 [2]: 9.58 ± 0.73 µM
Selectivity index (SI) [2]: 9.9

O=C1C(n2nc(-c3c(O)c4ccccc4oc3=O)cc2-c2ccc(Cl)cc2)c2ccccc2N1Cc1ccccc1 (stereo not shown) [Compound 5c, 1-Benzyl-3-(5-(4-chlorophenyl)-3-(4-hydroxy-2-oxo-2H-chromen-3-yl)-1H-pyrazol-1-yl)indolin-2-one]
IC50 [1]: 3.8 ± 0.22 µM

O=C1C(n2nc(-c3c(O)c4ccccc4oc3=O)cc2-c2ccc(Cl)cc2)c2cc(Cl)ccc2N1Cc1ccccc1 (stereo not shown) [Compound 5f, 1-Benzyl-5-chloro-3-(5-(4-chlorophenyl)-3-(4-hydroxy-2-oxo-2H-chromen-3-yl)-1H-pyrazol-1-yl)indolin-2-one]
IC50 [2]: 3.59 ± 0.32 µM
Selectivity index (SI) [2]: 3.3

O=C1C(n2nc(-c3c(O)c4ccccc4oc3=O)cc2-c2ccc(Cl)cc2)c2cc(Br)ccc2N1Cc1ccccc1 (stereo not shown) [Compound 5i, 1-Benzyl-5-bromo-3-(5-(4-chlorophenyl)-3-(4-hydroxy-2-oxo-2H-chromen-3-yl)-1H-pyrazol-1-yl)indolin-2-one]
IC50 [2]: 3.63 ± 0.76 µM
Selectivity index (SI) [2]: 3.5

CNC(=O)c1cc(Oc2ccc(NC(=O)Nc3ccc(Cl)c(C(F)(F)F)c3)cc2)ccn1 [Sorafenib, reference compound]
cell percentage in the G2/M phase (A375 cells [3]): 23.02%
cell population of the G0/G1-phase (A375 cells [3]): 60.43%
cell population of the pre-G phase (A375 cells [3]): 22.88%
scratch closure (A375 cells [4]; A375, 24 h): 9.15%
scratch closure (A375 cells [4]; A375, 48 h): 12.07%
scratch closure (A375 cells [4]; A375, 72 h): 24.17%
apoptotic cell death (A375 cells [5]): 9.6%
